In ChEMBL document CHEMBL1687733, “Topoisomerase I gene mutations at F270 in the large subunit and N184 in the small subunit contribute to the resistance mechanism of the unicellular parasite Leishmania donovani towards 3,3'-diindolylmethane” (Antimicrob Agents Chemother, 2009):
Positions count from the first letter of the chain named. The source made the active and inactive calls. The rule behind the calls is not given here.

Columns and labels:
Leishmania donovani [1] = test: Antimicrobial activity against wild type Leishmania donovani AG83 transfected with drug-resistant Leishmania donovani LdDR50 topoisomerase 1 F270L, N184S mutant in large subunit assessed as inhibition of parasite growth at 20 uM after 24 hrs by MTT assay; format: functional; conditions: AG83, 24 h
How it was run: (§1)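 WT promastigotes transfected by electroporation with mutant large-subunit (pXG-HYG, hygromycin selection) and/or small-subunit (pXG-GFP2+, G418 selection) topoisomerase I genes. Grown with DIM 1–20 μM for 24 h; MTT read-out, growth as % of optical density of untreated WT parasites.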

Leishmania donovani [2] = test: Drug uptake in wild type Leishmania donovani AG83 at 20 uM after 30 mins by spectrophotometric analysis; format: ADME, organism-based; conditions: in vivo, 0.5 h
How it was run: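 Log-phase promastigotes at 3 × 10^7 cells/ml with 20 μM DIM at 22°C; aliquots at 1, 5, 10, 20 and 30 min washed three times in ice-cold PBS pH 7.4 with 0.01 N HCl, sonicated. Cell-associated DIM quantified by equilibrium dialysis and absorbance at 280 nm; three experiments in duplicate.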

Leishmania donovani [3] = test: Antimicrobial activity against wild type Leishmania donovani AG83 transfected with drug-resistant Leishmania donovani LdDR50 topoisomerase 1 K430N mutant in large subunit and N184S mutant in small subunit assessed as inhibition of parasite growth at 20 uM after 24 hrs by MTT assay; format: functional; conditions: AG83, 24 h; how it was run: as §1
Leishmania donovani [4] = test: Antimicrobial activity against wild type Leishmania donovani AG83 transfected with drug-resistant Leishmania donovani LdDR50 topoisomerase 1 wild type large subunit and N184S mutant in small subunit assessed as inhibition of parasite growth at 20 uM after 24 hrs by MTT assay; format: functional; conditions: AG83, 24 h; how it was run: as §1
[5] = system: T1, Leishmania donovani [F270L]; test: Inhibition of recombinant drug-resistant Leishmania donovani LdDR50 topoisomerase 1b wild type small subunit and large subunit F270L mutant-mediated relaxation of supercoiled pBluescript SK(+) DNA at up to 50 uM after 30 mins using ethidium bromide staining
T1 sequence (whole entry): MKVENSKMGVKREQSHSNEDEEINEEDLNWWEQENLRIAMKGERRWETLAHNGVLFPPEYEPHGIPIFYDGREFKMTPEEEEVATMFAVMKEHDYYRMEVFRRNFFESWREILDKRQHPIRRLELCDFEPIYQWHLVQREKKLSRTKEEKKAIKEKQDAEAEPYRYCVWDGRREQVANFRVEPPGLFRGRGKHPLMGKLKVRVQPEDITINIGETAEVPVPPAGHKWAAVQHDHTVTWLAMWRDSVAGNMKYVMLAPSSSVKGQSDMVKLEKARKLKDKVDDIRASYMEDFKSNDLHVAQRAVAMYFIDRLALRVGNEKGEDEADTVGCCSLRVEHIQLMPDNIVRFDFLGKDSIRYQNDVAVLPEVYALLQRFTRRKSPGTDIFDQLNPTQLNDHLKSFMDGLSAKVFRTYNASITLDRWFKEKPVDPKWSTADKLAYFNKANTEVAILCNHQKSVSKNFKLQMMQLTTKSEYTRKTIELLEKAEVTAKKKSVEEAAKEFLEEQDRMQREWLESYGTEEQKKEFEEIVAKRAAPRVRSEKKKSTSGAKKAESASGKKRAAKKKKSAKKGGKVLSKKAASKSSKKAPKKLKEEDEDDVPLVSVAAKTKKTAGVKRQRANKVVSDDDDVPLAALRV
How it was run: (§2)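 Reconstituted recombinant enzyme (30 fmol) with 90 fmol supercoiled pBluescript SK(+) DNA (3:1 DNA:enzyme), 30 min at 37°C with DIM (1–50 μM for fully mutant enzyme; 10 μM for single-site mutants); 4% DMSO vehicle control. Products on 1% agarose, ethidium bromide (0.5 μg/ml) stained; supercoiled monomer band quantified.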

[6] = system: T2, Leishmania donovani [F270L,K430N]; test: Inhibition of recombinant drug-resistant Leishmania donovani LdDR50 topoisomerase 1b wild type small subunit and large subunit F270L, K430N mutant-mediated relaxation of supercoiled pBluescript SK(+) DNA at up to 50 uM after 30 mins using ethidium bromide staining; how it was run: as §2
T2 sequence (whole entry): T1 sequence (whole entry) with K430N

[7] = system: T3, Leishmania donovani [N184S]; test: Inhibition of recombinant drug-resistant Leishmania donovani LdDR50 topoisomerase 1b wild type large subunit and small subunit N184S mutant-mediated relaxation of supercoiled pBluescript SK(+) DNA at up to 50 uM after 30 mins using ethidium bromide staining; how it was run: as §2
T3 sequence (whole entry): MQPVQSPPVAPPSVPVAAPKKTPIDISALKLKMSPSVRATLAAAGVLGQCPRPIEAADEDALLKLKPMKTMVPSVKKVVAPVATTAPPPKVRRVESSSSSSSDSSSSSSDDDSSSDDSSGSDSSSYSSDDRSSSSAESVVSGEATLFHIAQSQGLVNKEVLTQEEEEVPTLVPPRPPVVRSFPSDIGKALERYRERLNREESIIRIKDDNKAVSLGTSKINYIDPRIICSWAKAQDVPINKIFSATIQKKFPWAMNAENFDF

[8] = system: T4, DNA topoisomerase type IB small subunit (Leishmania donovani (strain BPK282A1)), E9B7X3 [N184S]; test: Effect on recombinant drug-resistant Leishmania donovani LdDR50 topoisomerase 1b small subunit N184S mutant-mediated cleavage of 25-mer duplex oligonucleotide at 20 uM after 30 mins by PAGE analysis
T4 sequence (whole entry): T3 sequence (whole entry)
How it was run: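 5′-32P-labelled 25-mer duplex (10 nM) incubated with reconstituted mutant enzyme (0.2 μM, 20-fold molar excess) and DIM 5–20 μM for 30 min (Methods 37°C; legend 23°C). Stopped with SDS, trypsin-treated, resolved on 12% denaturing polyacrylamide-urea gel; cleaved 12-mer detected by autoradiography.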

Leishmania donovani [9] = test: Ratio of KD for drug-resistant Leishmania donovani LdDR50 topoisomerase 1b to KD for wild type Leishmania donovani AG83 topoisomerase 1b
[10] = Binding affinity to Leishmania donovani large subunit of topoisomerase 1b

With `c1ccc2c(Cc3c[nH]c4ccccc34)c[nH]c2c1` [ARUNDINE] the inhibition at 20 µM (Leishmania donovani [1]) was 31%, the Drug uptake (Leishmania donovani [2]) was “Active” and the inhibition at 20 µM (Leishmania donovani [3]) was 86%. For the same compound, the inhibition at 20 µM (Leishmania donovani [4]) was 91%, the inhibition [5] was “inactive” and the inhibition [6] was “inactive”. For the same compound, the inhibition [7] was “Active”, the Activity [8] was “Active” and the Ratio (Leishmania donovani [9]) was 25000. The Kd [10] was 428 nM.
